Test results from ChEMBL document CHEMBL1128705, “[[[(Thienylcarbonyl)alkyl]oxy]phenyl]- and [[[(pyrrylcarbonyl)alkyl]oxy]phenyl]oxazoline derivatives with potent and selective antihuman rhinovirus activity” (J Med Chem, 1995).
≈ marks a conversion by molar mass, not a printed value.

Key:
Human rhinovirus sp. [1] = assay: In vitro concentration required to achieve 50% protection of HeLa cells from HRV-14 induced cytopathic effect; format: functional, organism-based
Summary of the method: (§1)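 HeLa-Ohio cells (20 000/well) are seeded in D-MEM with 2% FCS, 30 mM MgCl2 and 15 µg/mL DEAE-dextran, then grown overnight at 37 °C, 5% CO2, to a subconfluent monolayer. Compound dilutions (from 200× DMSO stocks) are added with HRV at 200–2000 PFU/monolayer, dosed to give full CPE in 72 h. Plates are held at 33 °C and viability is read by MTT. EC50 is the concentration giving 50% protection.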

HeLa [2] = assay: In vitro concentration required to achieve 50% protection of HeLa cells from HRV-2 induced cytopathic effect; format: functional, cell-based; conditions: Homo sapiens; summary of the method: as §1
HeLa [3] = assay: In vitro concentration required to reduce the viability of mock-infected HeLa cells by 50%; format: functional; conditions: Homo sapiens
Summary of the method: (§2)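 Cytotoxicity run alongside the antiviral assay on mock-infected HeLa-Ohio cells. Compounds are taken from 200× DMSO stocks and serially diluted in maintenance medium. Cells are incubated 72 h at 37 °C and viability is read by MTT. CC50 is the concentration that reduces viability by 50%.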

Human rhinovirus sp. [4] = assay: In vitro concentration which inhibits 80% of serotypes tested; format: functional
Summary of the method: (§3)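 CPE-inhibition MTT assay in HeLa-Ohio cells (30 mM MgCl2, 15 µg/mL DEAE-dextran, 2% FCS), infected at 200–2000 PFU/monolayer and incubated at 33 °C. MIC80 is the concentration inhibiting 80% of the serotypes tested.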

HeLa [5] = assay: Compound concentration required to reduce the viability of mock-infected HeLa cells by 50%, was reported.; format: functional; conditions: Homo sapiens; summary of the method: as §2
Human rhinovirus sp. [6] = assay: Compound concentration which inhibits 80% of serotypes tested, was reported.; format: functional; summary of the method: as §3
HeLa [7] = assay: In vitro concentration required to reduce the viability of mock-infected HeLa cells by 50%, was reported.; format: functional; conditions: Homo sapiens; summary of the method: as §2

CCOC(=O)c1ccc(OCCCCC(=O)c2ccc(C)o2)cc1
EC50 (Human rhinovirus sp. [1]): 2.42 µM | EC50 (HeLa [2]): 0.91 µM | CC50 (HeLa [3]): 65 µM

CCOC(=O)c1ccc(OCCCCC(=O)c2ccc(Cl)s2)cc1
EC50 (Human rhinovirus sp. [1]): 0.54 µM | EC50 (HeLa [2]): 0.08 µM | MIC80 (Human rhinovirus sp. [4]): 2.18 µM (≈ 0.8 µg/mL) | CC50 (HeLa [3]): 273 µM

Cn1cc(C(=O)CCCCOc2ccc(C(=O)O)cc2)cc1C=O
EC50 (Human rhinovirus sp. [1]): > 30.9 µM | EC50 (HeLa [2]): > 30.9 µM | CC50 (HeLa [5]): > 303 µM | MIC80 (Human rhinovirus sp. [6]): > 30.9 µM

O=C(CCCCOc1ccc(C2=NCCO2)cc1)c1ccc[nH]1
EC50 (Human rhinovirus sp. [1]): 8.01 µM | EC50 (HeLa [2]): 3.2 µM | MIC80 (Human rhinovirus sp. [4]): > 32 µM | CC50 (HeLa [3]): > 320 µM

Clc1ccc(CCCCCOc2ccc(C3=NCCO3)cc2)s1
EC50 (Human rhinovirus sp. [1]): 2.85 µM | EC50 (HeLa [2]): 2.57 µM | MIC80 (Human rhinovirus sp. [4]): 21.4 µM (≈ 7.5 µg/mL) | CC50 (HeLa [3]): 71 µM

O=C(CCCCOc1ccc(C2=NCCO2)cc1)c1ccc(Cl)s1
EC50 (Human rhinovirus sp. [1]): 0.13 µM | EC50 (HeLa [2]): 0.81 µM | MIC80 (Human rhinovirus sp. [4]): > 27.1 µM | CC50 (HeLa [3]): > 271 µM

c1ccn(CCCCCOc2ccc(C3=NCCO3)cc2)c1
EC50 (Human rhinovirus sp. [1]): > 31.9 µM | EC50 (HeLa [2]): 1.43 µM | MIC80 (Human rhinovirus sp. [4]): 15.9 µM (≈ 4.75 µg/mL) | CC50 (HeLa [3]): 159 µM

Cc1csc(C(=O)CCCCOc2ccc(C(=O)O)cc2)c1
EC50 (Human rhinovirus sp. [1]): > 31.4 µM | EC50 (HeLa [2]): > 31.4 µM | MIC80 (Human rhinovirus sp. [4]): > 31.4 µM | CC50 (HeLa [3]): > 314 µM

CCOC(=O)c1ccc(OCCCCC(=O)c2cc(C)[nH]c2C)cc1
EC50 (Human rhinovirus sp. [1]): 18.9 µM | EC50 (HeLa [2]): 1.17 µM | MIC80 (Human rhinovirus sp. [4]): > 29 µM | CC50 (HeLa [3]): 204 µM

Cc1ccc(C(=O)CCCCOc2ccc(C(=O)O)cc2)s1
EC50 (Human rhinovirus sp. [1]): > 31.4 µM | EC50 (HeLa [2]): > 31.4 µM | MIC80 (Human rhinovirus sp. [4]): > 31.4 µM | CC50 (HeLa [3]): > 314 µM

Cc1ccc(C(=O)CCCCOc2ccc(C3=NCCO3)cc2)s1
EC50 (Human rhinovirus sp. [1]): 0.14 µM | EC50 (HeLa [2]): 1.31 µM | MIC80 (Human rhinovirus sp. [4]): 9.04 µM (≈ 3.1 µg/mL) | CC50 (HeLa [3]): 146 µM

CCOC(=O)c1ccc(OCCCC(=O)c2ccc(C)s2)cc1
EC50 (Human rhinovirus sp. [1]): > 30.1 µM | EC50 (HeLa [2]): 10.6 µM | MIC80 (Human rhinovirus sp. [4]): > 30.1 µM | CC50 (HeLa [3]): > 301 µM

Cc1ccc(CCCCCOc2ccc(C3=NCCO3)cc2)s1
EC50 (Human rhinovirus sp. [1]): 11.5 µM | EC50 (HeLa [2]): 2.58 µM | MIC80 (Human rhinovirus sp. [4]): > 30.4 µM | CC50 (HeLa [3]): > 303 µM

Cc1cc(C(=O)CCCCOc2ccc(C3=NCCO3)cc2)c(C)n1C
EC50 (Human rhinovirus sp. [1]): 11.3 µM | EC50 (HeLa [2]): > 28.2 µM | MIC80 (Human rhinovirus sp. [4]): > 28.2 µM | CC50 (HeLa [3]): 141 µM

Cc1ccsc1C(=O)CCCCOc1ccc(C(=O)O)cc1
EC50 (Human rhinovirus sp. [1]): > 31.4 µM | EC50 (HeLa [2]): > 31.4 µM | MIC80 (Human rhinovirus sp. [4]): > 31.4 µM | CC50 (HeLa [3]): > 314 µM

Cc1ccc(C(=O)CCCOc2ccc(C3=NCCO3)cc2)s1
EC50 (Human rhinovirus sp. [1]): 22.7 µM | EC50 (HeLa [2]): 15.2 µM | MIC80 (Human rhinovirus sp. [4]): > 30.3 µM

Cc1ccc(C(=O)CCCCOc2ccc(C(=O)NCCO)cc2)o1
EC50 (Human rhinovirus sp. [1]): > 30.6 µM | EC50 (HeLa [2]): > 30.6 µM | MIC80 (Human rhinovirus sp. [4]): > 30.6 µM | CC50 (HeLa [3]): > 305 µM

Cc1csc(C(=O)CCCCOc2ccc(C3=NCCO3)cc2)c1
EC50 (Human rhinovirus sp. [1]): 0.87 µM | EC50 (HeLa [2]): 2.91 µM | MIC80 (Human rhinovirus sp. [4]): 14.6 µM (≈ 5.01 µg/mL) | CC50 (HeLa [3]): 73 µM

CCOC(=O)c1ccc(OCCCCC(=O)c2cc(C)cs2)cc1
EC50 (Human rhinovirus sp. [1]): 5.78 µM | EC50 (HeLa [2]): 2.89 µM | CC50 (HeLa [3]): > 289 µM

Cc1cc(C(=O)CCCCOc2ccc(C3=NCCO3)cc2)c(C)[nH]1
EC50 (Human rhinovirus sp. [1]): > 29.4 µM | EC50 (HeLa [2]): > 29.4 µM | MIC80 (Human rhinovirus sp. [4]): > 29.4 µM | CC50 (HeLa [3]): 205 µM

CCOC(=O)c1ccc(OCCCCCc2ccc(C)s2)cc1
EC50 (Human rhinovirus sp. [1]): 7.16 µM | EC50 (HeLa [2]): 1.59 µM | MIC80 (Human rhinovirus sp. [4]): 14.3 µM (≈ 4.76 µg/mL) | CC50 (HeLa [3]): 301 µM

CCOC(=O)c1ccc(OCCCCC(=O)c2cc[nH]c2)cc1
EC50 (Human rhinovirus sp. [1]): 13.3 µM | EC50 (HeLa [2]): 11 µM | MIC80 (Human rhinovirus sp. [4]): 19.5 µM (≈ 6.14 µg/mL) | CC50 (HeLa [3]): > 317 µM

CCOC(=O)c1ccc(OCCCCCc2ccc(Cl)s2)cc1
EC50 (Human rhinovirus sp. [1]): 9.15 µM | EC50 (HeLa [2]): 1.84 µM | MIC80 (Human rhinovirus sp. [4]): 18.3 µM (≈ 6.45 µg/mL) | CC50 (HeLa [3]): > 284 µM

CCOC(=O)c1ccc(OCCCCC(=O)c2cc(C)n(C)c2C)cc1
EC50 (Human rhinovirus sp. [1]): 16.8 µM | EC50 (HeLa [2]): 2.28 µM | MIC80 (Human rhinovirus sp. [4]): > 28 µM | CC50 (HeLa [3]): 56 µM

CCOC(=O)c1ccc(OCCCCC(=O)c2ccc(C)s2)cc1
EC50 (Human rhinovirus sp. [1]): 0.29 µM | EC50 (HeLa [2]): 0.06 µM | MIC80 (Human rhinovirus sp. [4]): 2.31 µM (≈ 0.8 µg/mL) | CC50 (HeLa [3]): > 289 µM

c1cc(C2=NCCO2)ccc1OCCCCCN1CCCC1
EC50 (Human rhinovirus sp. [1]): > 33.1 µM | EC50 (HeLa [2]): > 33.1 µM | MIC80 (Human rhinovirus sp. [4]): > 33.1 µM | CC50 (HeLa [3]): 165 µM

Cn1cccc1C(=O)CCCCOc1ccc(C2=NCCO2)cc1
EC50 (Human rhinovirus sp. [1]): 3.68 µM | EC50 (HeLa [2]): > 30.7 µM | MIC80 (Human rhinovirus sp. [4]): > 30.7 µM | CC50 (HeLa [7]): > 306 µM

O=C(O)c1ccc(OCCCCC(=O)c2ccc(Cl)s2)cc1
EC50 (Human rhinovirus sp. [1]): > 29.5 µM | EC50 (HeLa [2]): > 29.5 µM | MIC80 (Human rhinovirus sp. [4]): > 29.5 µM | CC50 (HeLa [3]): > 295 µM

CCOC(=O)c1ccc(OCCCCC(=O)c2cc(C=O)n(C)c2)cc1
EC50 (Human rhinovirus sp. [1]): 1.96 µM | EC50 (HeLa [2]): 0.67 µM | CC50 (HeLa [5]): 56 µM | MIC80 (Human rhinovirus sp. [6]): 8.4 µM (≈ 3 µg/mL)

Cc1ccsc1C(=O)CCCCOc1ccc(C2=NCCO2)cc1
EC50 (Human rhinovirus sp. [1]): 1.46 µM | EC50 (HeLa [2]): 29.2 µM | MIC80 (Human rhinovirus sp. [4]): > 29.1 µM | CC50 (HeLa [3]): 291 µM

O=C(CCCCOc1ccc(C2=NCCO2)cc1)c1cc[nH]c1
EC50 (Human rhinovirus sp. [1]): > 32 µM | EC50 (HeLa [2]): > 32 µM | MIC80 (Human rhinovirus sp. [4]): > 32 µM | CC50 (HeLa [3]): > 320 µM

CCOC(=O)c1ccc(OCCCCC(=O)c2sccc2C)cc1
EC50 (Human rhinovirus sp. [1]): > 28.9 µM | EC50 (HeLa [2]): 6.94 µM | MIC80 (Human rhinovirus sp. [4]): 20.8 µM (≈ 7.21 µg/mL) | CC50 (HeLa [3]): 202 µM

Cn1cc(C(=O)CCCCOc2ccc(C3=NCCO3)cc2)cc1C=O
EC50 (Human rhinovirus sp. [1]): > 28.2 µM | EC50 (HeLa [2]): > 28.2 µM | CC50 (HeLa [5]): > 282 µM | MIC80 (Human rhinovirus sp. [6]): > 28.2 µM

Cc1cc(CCCCCCCOc2ccc(C3=NCCO3)cc2)on1 [DISOXARIL]
EC50 (Human rhinovirus sp. [1]): 1.76 µM | EC50 (HeLa [2]): 2.35 µM | CC50 (HeLa [5]): 37 µM | MIC80 (Human rhinovirus sp. [6]): 3.51 µM (≈ 1.2 µg/mL)
